# Measurements from PubChem BioAssay.
# Calls of active or inactive are those of the source. Unless noted, no stated cut-off is given here; in the data, active means inhibition above about 30%; inactive means the rest.
# Legend:
# [1] = Her2 expression decrease, cell viability multiplex – SKBR3 breast tumor cells, AlphaScreen, ATP viability, primary screen (AID 461;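 active means Her2 level under about 52% in both replicate screens, with viability over 70% of control, limit read from the data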;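 on Her2 level: lower value means less Her2 protein in the cells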;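 on viability: percent of carrier control wells set as 100% viability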); conditions: SKBR3 Her2 protein level, 18-24 h, measured here: SKBR3 viability, ATP luminescence, at 10 µM
# [2] = target: Receptor tyrosine-protein kinase erbB-2 (Homo sapiens) (UniProt P04626); assay: as above; conditions: 18-24 h, at 10 µM, stronger effect = lower value
# [3] = reduced viability of SK-BR-3 breast cancer cells – cell-based, 24 h, human, pilot screen (AID 572;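 active means viability at or below 10% of carrier control in both of two separate runs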;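 further: compound exposure lasted between 18 and 24 h rather than exactly 24 h; 100% = carrier-treated control wells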); conditions: SK-BR-3 viability, CellTiter-Glo luminescence, at 10 µM, stronger effect = lower value
# [4] = HUVEC growth inhibition – cell-based, human, primary screen (AID 575;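 active means viability at or below 30% in both replicate assays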;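 further: 100% = median of untreated cell wells with 0.1% DMSO on each plate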); conditions: HUVEC proliferation, CellTiter-Glo luminescence, 72 h; at 10 µM; stronger effect = lower value
# Procedure, shortened: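 Timing: 72 h treatment at 37 °C; material: HUVEC primary cells; technique: CellTiter-Glo luminescence measuring cellular ATP; controls: vehicle and MePR control wells; measure: percent of median DMSO-control luminescence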
# [5] = H69AR cell proliferation blockers – human, duplicate replicates, primary screen (AID 580;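 active means viability at or under a set limit in both replicates, limit being median viability minus 3 SD, cut at about 48% in these data, passing the limit was not always enough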;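 further: 100% = mean luminescence of untreated wells and 0% = no signal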); conditions: H69AR lung tumor cells viability, ATP luminescence, 72 h; at 10 µM; stronger effect = lower value
# [6] = MRP1 drug-resistance reversers in H69AR cells – cell-based, doxorubicin co-treatment, pilot screen (AID 601;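 active means viability loss from added drug above about 55%, and viability with drug at most 40%, in both replicates, limit read from the data, passing the limit was not always enough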); conditions: CellTiter-Glo, 72 h, at 10 µM; for differential viability (reversal): stronger effect = higher value
# [7] = yeast transport mutant growth inhibition pilot in 384-well plates, post-Golgi transport modulator project (AID 636; in the data active means inhibition above about 31%); conditions: absorbance 615 nm, about 18 h, stronger effect = higher value
# [8] = growth suppression of yeast trafficking mutant, preliminary HTS, modulators of trafficking downstream of Golgi apparatus project, 1536-format plate, OD 615 nm (AID 637); conditions: yeast transport mutant growth, absorbance 615 nm, 18 h; stronger effect = higher value
# [9] = H69AR cells + 2 uM doxorubicin, measured here: viability with 2 uM doxorubicin, stronger effect = lower value
# [10] = H69AR cells, compound alone cytotoxicity
# Sequence of Receptor tyrosine-protein kinase erbB-2 (Homo sapiens) (P04626 whole entry, looked up): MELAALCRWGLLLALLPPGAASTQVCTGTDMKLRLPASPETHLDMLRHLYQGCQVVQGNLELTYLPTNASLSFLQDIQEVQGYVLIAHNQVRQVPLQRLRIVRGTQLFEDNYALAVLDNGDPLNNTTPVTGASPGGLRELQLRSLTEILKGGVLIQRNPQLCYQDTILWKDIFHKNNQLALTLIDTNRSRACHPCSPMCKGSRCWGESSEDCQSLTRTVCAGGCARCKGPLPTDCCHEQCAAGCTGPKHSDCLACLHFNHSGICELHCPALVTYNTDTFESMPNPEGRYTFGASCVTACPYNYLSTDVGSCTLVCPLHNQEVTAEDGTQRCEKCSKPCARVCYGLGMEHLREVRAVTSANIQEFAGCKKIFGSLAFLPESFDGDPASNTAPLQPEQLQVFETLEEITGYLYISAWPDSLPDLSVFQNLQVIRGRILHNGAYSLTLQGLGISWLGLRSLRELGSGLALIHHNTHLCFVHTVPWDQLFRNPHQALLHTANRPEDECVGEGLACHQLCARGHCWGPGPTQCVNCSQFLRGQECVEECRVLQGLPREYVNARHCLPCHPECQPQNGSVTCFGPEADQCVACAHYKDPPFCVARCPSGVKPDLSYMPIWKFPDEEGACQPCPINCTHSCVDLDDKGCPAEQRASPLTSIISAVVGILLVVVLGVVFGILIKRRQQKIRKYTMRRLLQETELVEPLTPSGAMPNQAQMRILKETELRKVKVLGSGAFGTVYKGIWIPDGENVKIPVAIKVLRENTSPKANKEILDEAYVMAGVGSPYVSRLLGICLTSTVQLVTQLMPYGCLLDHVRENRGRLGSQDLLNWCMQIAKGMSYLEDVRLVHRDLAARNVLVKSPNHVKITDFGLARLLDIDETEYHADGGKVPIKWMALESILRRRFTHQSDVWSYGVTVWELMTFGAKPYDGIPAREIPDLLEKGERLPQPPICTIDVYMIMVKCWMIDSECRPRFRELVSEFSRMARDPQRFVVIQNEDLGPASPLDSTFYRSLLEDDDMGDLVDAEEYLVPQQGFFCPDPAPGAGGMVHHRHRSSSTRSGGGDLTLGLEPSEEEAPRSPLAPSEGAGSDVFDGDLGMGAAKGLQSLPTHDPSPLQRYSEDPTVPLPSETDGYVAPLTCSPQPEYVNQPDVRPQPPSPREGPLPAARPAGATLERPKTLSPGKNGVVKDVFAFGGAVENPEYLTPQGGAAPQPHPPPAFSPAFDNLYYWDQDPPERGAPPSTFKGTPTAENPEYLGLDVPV
SMILES,viability [1] [%],Her2 level [2],viability [3],viability [4],viability [5],differential viability (reversal) ([6]; H69AR cells + 2 uM doxorubicin),"viability [6, 9] [%]","viability [6, 10] [%]",inhibition [7],inhibition [8]
CCOC(=O)c1sc(N)c(C(=O)OCC)c1COC(=O)C1CC(=O)N(Cc2ccco2)C1 (stereo not given),91.5,113% (inactive),91.5% (inactive),80.7% (inactive),72.4% (inactive),22.6% (inactive),49.8,72.4,-7.6% (inactive),-8.71% (inactive)
CCC(=O)N1CCc2cc(S(=O)(=O)CCC(=O)Nc3c(C)n(C)n(-c4ccccc4)c3=O)ccc21,96,104% (inactive),96% (inactive),89.8% (inactive),94% (inactive),6.7% (inactive),87.3,94,-2.93% (inactive),-10.7% (inactive)
CC(=O)c1c(C)[nH]c(C(=O)N2CCN(C(=O)c3ccco3)CC2)c1C,85,102% (inactive),85% (inactive),94.5% (inactive),99.1% (inactive),0.42% (inactive),98.7,99.1,-2.3% (inactive),-0.49% (inactive)
O=C(Nc1ccc(N2C(=O)C3C4C=CC(C4)C3C2=O)cc1)Nc1cccnc1 (stereo not given),108,83% (inactive),108% (inactive),75.3% (inactive),86% (inactive),-0.065% (inactive),86.1,86,-3.29% (inactive),-1.33% (inactive)
COC(=O)c1ccccc1S(=O)(=O)NC(=O)c1ccccc1,107,74% (inactive),107% (inactive),107% (inactive),88.2% (inactive),5.66% (inactive),82.5,88.2,-1.82% (inactive),-3.81% (inactive)
O=C(Nc1ccc2c(c1)OCO2)c1cncc(Br)c1,108,77% (inactive),108% (inactive),82% (inactive),92.6% (inactive),2.14% (inactive),90.5,92.6,-4.27% (inactive),5.25% (inactive)
CN1CCN(/C=N/c2sc3c(c2C#N)CCCCC3)CC1,97,96.5% (inactive),97% (inactive),75.9% (inactive),84.2% (inactive),6.14% (inactive),78.1,84.2,0.67% (inactive),-9.52% (inactive)
N#Cc1ccc(COC(=O)Cn2nnc(-c3ccccc3)n2)cc1,111,96% (inactive),111% (inactive),89.5% (inactive),70.7% (inactive),6.57% (inactive),64.1,70.7,-3.12% (inactive),-0.95% (inactive)
Cc1cc(C)nc(NC(=O)c2c(-c3c(Cl)cccc3Cl)noc2C)n1,84,98.5% (inactive),84% (inactive),94% (inactive),85.1% (inactive),-5.23% (inactive),90.3,85.1,-7.73% (inactive),-6.03% (inactive)
COCn1c(COc2ccccc2)nc2ccccc21,86.5,94% (inactive),86.5% (inactive),107% (inactive),82.6% (inactive),-2.19% (inactive),84.8,82.6,-9.32% (inactive),-2.67% (inactive)
COc1ccc(C(=O)Cn2c(N3CCCCC3)nc3c2c(=O)n(C)c(=O)n3C)cc1OC,94,98.5% (inactive),94% (inactive),83.9% (inactive),92.7% (inactive),-6.42% (inactive),99.1,92.7,1.18% (inactive),-1.48% (inactive)
CCOc1ccc2nc(NC(=O)CSc3nnnn3C3CCCCC3)sc2c1,92,108% (inactive),92% (inactive),59.7% (inactive),63.5% (inactive),4.67% (inactive),58.8,63.5,9.08% (inactive),-0.33% (inactive)
Cc1ccc(CN2C(=O)CCC2C(=O)NCCCN2CCC(C)CC2)cc1 (stereo not given),98.5,88.5% (inactive),98.5% (inactive),93.7% (inactive),103% (inactive),2.18% (inactive),101,103,-5.73% (inactive),6.89% (inactive)
CCC(c1nnnn1CCOC)N(Cc1ccc(C)cc1)Cc1cc2cc(OC)ccc2[nH]c1=O (stereo not given),115,89% (inactive),115% (inactive),71.9% (inactive),72.5% (inactive),7.76% (inactive),64.7,72.5,-3.03% (inactive),-1.77% (inactive)
CC1CCN(S(=O)(=O)c2ccc(S(=O)(=O)NCC(=O)C(C)(C)C)cc2)CC1,108,97% (inactive),108% (inactive),92.7% (inactive),91.8% (inactive),6.57% (inactive),85.3,91.8,-6.97% (inactive),-8.23% (inactive)
